In ChEMBL document CHEMBL1139484, “Design, synthesis, and binding studies of new potent ligands of cannabinoid receptors” (J Med Chem, 2005):

What was measured:
[1] = Inhibition of anandamide membrane transporter in RBL-2H3 cells assessed as [14C]anandamide uptake; assay type: cell-based, Rattus norvegicus
Outline: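 RBL-2H3 cells incubated with [14C]anandamide (4 µM) for 5 min at 37 °C, with or without varying inhibitor concentrations. Medium extracted with CHCl3/CH3OH (2:1); residual radioactivity taken as measure of uptake. IC50 from fit; mean of 3 experiments.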

Cannabinoid receptor 2 = Cannabinoid receptor 2 (Homo sapiens, UniProt P34972); assay: Displacement of [3H]CP-55940 from human CB2 receptor expressed in COS cells; assay type: cell-based
Cannabinoid receptor 2, sequence (P34972 whole entry): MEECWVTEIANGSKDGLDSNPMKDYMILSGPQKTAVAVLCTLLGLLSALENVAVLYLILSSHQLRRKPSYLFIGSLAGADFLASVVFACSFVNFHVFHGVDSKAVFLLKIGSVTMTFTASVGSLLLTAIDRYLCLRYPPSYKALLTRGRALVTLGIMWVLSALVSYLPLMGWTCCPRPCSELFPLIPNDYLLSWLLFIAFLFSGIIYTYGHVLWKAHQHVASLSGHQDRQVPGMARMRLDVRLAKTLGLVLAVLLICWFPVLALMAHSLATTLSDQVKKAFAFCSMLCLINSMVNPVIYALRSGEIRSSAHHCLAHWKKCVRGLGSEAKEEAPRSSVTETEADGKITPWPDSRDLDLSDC

Cannabinoid receptor 1 = Cannabinoid receptor 1 (Homo sapiens, UniProt P21554); assay: Displacement of [3H]CP-55940 from human CB1 receptor expressed in COS cells; assay type: cell-based
Cannabinoid receptor 1, sequence (P21554 whole entry): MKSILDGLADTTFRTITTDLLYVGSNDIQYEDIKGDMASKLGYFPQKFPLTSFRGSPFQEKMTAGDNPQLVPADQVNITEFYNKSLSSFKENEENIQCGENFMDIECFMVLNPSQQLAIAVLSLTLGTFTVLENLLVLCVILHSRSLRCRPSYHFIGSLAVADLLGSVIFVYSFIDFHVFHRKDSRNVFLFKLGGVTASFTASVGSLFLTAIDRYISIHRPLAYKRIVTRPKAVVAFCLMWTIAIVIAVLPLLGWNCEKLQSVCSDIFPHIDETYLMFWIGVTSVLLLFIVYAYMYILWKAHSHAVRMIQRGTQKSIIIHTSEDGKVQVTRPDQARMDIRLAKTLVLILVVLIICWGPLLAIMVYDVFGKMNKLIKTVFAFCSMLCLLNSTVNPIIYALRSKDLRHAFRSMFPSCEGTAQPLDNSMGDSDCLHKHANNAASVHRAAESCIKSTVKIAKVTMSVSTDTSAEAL

[2] = molecular target: Cannabinoid receptor (Homo sapiens) (UniProt P34972+P21554); assay: Selectivity for human CB2 receptor over human CB1 receptor; assay type: protein assay
Cannabinoid receptor (Homo sapiens), sequence (P21554 whole entry, looked up): as the sequence (P21554 whole entry) above
Cannabinoid receptor (Homo sapiens), sequence (P34972 whole entry, looked up): as the sequence (P34972 whole entry) above
Outline: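 Ratio of Ki values from [3H]CP-55,940 (0.5 nM) displacement on P2 membranes of COS cells transfected with human CB1 or CB2; Ki from IC50 by Cheng-Prusoff, mean of 3 experiments.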

[3] = molecular target: T1, Fatty-acid amide hydrolase 1 (Rattus norvegicus, UniProt P97612); assay: Inhibition of rat brain FAAH assessed as [14C]anandamide hydrolysis
T1 sequence (P97612 whole entry): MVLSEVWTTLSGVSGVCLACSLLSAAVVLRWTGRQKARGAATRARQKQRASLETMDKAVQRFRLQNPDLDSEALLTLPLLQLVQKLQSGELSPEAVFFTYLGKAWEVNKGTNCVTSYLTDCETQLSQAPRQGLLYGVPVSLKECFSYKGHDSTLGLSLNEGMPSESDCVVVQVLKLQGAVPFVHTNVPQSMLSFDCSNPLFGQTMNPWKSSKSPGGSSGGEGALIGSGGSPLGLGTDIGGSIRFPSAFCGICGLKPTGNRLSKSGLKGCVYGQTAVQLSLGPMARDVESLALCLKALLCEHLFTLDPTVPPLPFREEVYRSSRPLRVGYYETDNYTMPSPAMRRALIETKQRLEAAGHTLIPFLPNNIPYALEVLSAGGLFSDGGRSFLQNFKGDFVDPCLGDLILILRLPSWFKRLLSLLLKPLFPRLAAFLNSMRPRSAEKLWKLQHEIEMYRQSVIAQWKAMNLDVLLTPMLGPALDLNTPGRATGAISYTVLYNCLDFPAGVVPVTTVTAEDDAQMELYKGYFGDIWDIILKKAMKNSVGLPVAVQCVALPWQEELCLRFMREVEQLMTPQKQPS
Outline: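 Rat brain membranes incubated with [14C]anandamide (6 µM) and increasing compound concentrations in 50 mM Tris-HCl pH 9, 30 min, 37 °C. Mixture extracted with 2 volumes CHCl3/CH3OH (2:1); [14C]ethanolamine in aqueous phase counted by scintillation. IC50 reported; mean of 3 experiments.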

SMILES | IC50 [1] [µM] | Ki (Cannabinoid receptor 1) [µM] | also measured
CCCCCCc1ccc(O)cc1OCCCCCCCCCCC(=O)NCCO | > 25 |  | 
CCCCCCc1ccc(O)cc1OCCCCCCCCCCC(=O)Nc1ccc(O)cc1 | > 25 |  | 
CCCCCCc1ccc(O)cc1OCCCCCC(=O)NCCO |  |  | Ki (Cannabinoid receptor 2): > 10 µM
CCCCCCCCCCCCCCCc1cccc(OCCCCCC(=O)Nc2ccc(O)cc2)c1 | > 25 |  | 
CCCCCc1cc(O)cc(OCCCCCCCCCCCCCCCC(=O)Nc2ccc(O)cc2)c1 |  | > 10 | 
CCCCCc1cc(O)cc(OCCCCCCCCCCC(=O)NC2CC2)c1 | 17 |  | 
CCCCCc1cc(O)cc(OCCCCCCCCCCC(=O)NCCO)c1 | 25 |  | 
O=C(CCCCCCCCCCCCCCCOc1cccc(O)c1)Nc1ccc(O)cc1 |  |  | Ki (Cannabinoid receptor 2): 10 µM
CCCCCCc1ccc(OCCCCCCCCCCC(=O)NC2CC2)cc1O | > 25 | > 10 | Selectivity ratio [2]: 26
O=C(CCCCCCCCCCCCCCCOc1cccc(O)c1)NCCO |  | > 10 | 
CCCCCc1cc(O)cc(OCCCCCCCCCCCCCCCC(=O)NC2CC2)c1 |  | > 10 | 
O=C(CCCCCCCCCCOc1cccc(O)c1)Nc1ccc(O)cc1 |  |  | Ki (Cannabinoid receptor 2): > 10 µM
CCCCCCc1ccc(OCCCCCCCCCCCCCCCC(=O)Nc2ccc(O)cc2)cc1O |  | > 10 | 
CCCCCCc1ccc(OCCCCCCCCCCC(=O)NCCO)cc1O |  | > 10 | 
O=C(CCCCCCCCCCOc1cccc(O)c1)NC1CC1 |  | > 10 | 
CCCCCCCCCCCCCCCc1cccc(OCCCCCC(=O)NCCO)c1 | > 25 |  | 
O=C(CCCCCCCCCCOc1cccc(O)c1)NCCO |  | > 10 | 
CCCCCCc1ccc(O)cc1OCCCCCCCCCCC(=O)NC1CC1 | 13 |  | IC50 [3]: > 25 µM
CCCCCCc1ccc(OCCCCCCCCCCC(=O)Nc2ccc(O)cc2)cc1O | > 25 |  | Ki (Cannabinoid receptor 2): > 10 µM
